≈ marks a conversion by molar mass, not a printed value.
What was measured:
[1] = tested on: Trypanosoma brucei rhodesiense; assay: Antitrypanosomal activity against bloodstream form of Trypanosoma brucei rhodesiense STIB 900 assessed as parasite growth inhibition after 72 hrs by Alamar blue assay; format: functional; conditions: STIB 900, 72 h
Procedure, shortened: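 Standard 72 h growth-inhibition assay with STIB 900 bloodstream trypomastigotes and Alamar Blue read-out. Value is the mean of at least 2 measurements.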

[2] = Octanol-water intrinsic distribution co-efficient, log D of the compound at 100 uM at pH 7.4 after 16 to 22 hrs by CAMDIS assay; format: physicochemical
Procedure, shortened: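 Octanol/aqueous buffer (pH 7.4) intrinsic distribution coefficient measured in the CAMDIS carrier-mediated distribution system.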

[3] = Solubility of the compound at pH 6.5 by LYSA; format: physicochemical; conditions: buffer
Procedure, shortened: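 Lyophilization solubility assay at pH 6.5.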

[4] = molecular target: Rhodesain (Trypanosoma brucei rhodesiense, UniProt Q95PM0); assay: Inhibition of Trypanosoma brucei rhodesiense rhodesain using Cbz-Phe-Arg-AMC as substrate by fluorimetric method
Chain of Rhodesain (Q95PM0 whole entry): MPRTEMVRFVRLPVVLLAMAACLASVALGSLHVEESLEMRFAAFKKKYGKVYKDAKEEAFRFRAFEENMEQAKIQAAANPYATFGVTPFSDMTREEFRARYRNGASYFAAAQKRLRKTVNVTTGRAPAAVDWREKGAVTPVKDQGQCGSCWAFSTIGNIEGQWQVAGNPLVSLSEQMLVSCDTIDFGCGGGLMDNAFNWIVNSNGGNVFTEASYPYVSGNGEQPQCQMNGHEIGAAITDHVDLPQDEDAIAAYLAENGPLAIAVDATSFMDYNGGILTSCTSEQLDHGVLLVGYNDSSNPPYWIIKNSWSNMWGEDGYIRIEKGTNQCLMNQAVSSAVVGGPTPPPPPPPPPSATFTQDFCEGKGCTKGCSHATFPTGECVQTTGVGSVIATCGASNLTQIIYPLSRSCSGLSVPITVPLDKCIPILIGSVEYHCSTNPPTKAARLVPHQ
Procedure, shortened: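 Fluorescence-based assay run at 25 °C in 50 mM sodium acetate pH 5.5 with 5 mM EDTA, 200 mM NaCl and 0.005% Brij35. IC50 values were converted to Ki with the Cheng-Prusoff equation. Values are the average of two measurements, each done in duplicate.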

[5] = molecular target: Procathepsin L (Homo sapiens, UniProt P07711); assay: Inhibition of human CatL using Cbz-Phe-Arg-AMC as substrate measured over 30 mins by fluorimetric method
Chain of Procathepsin L (P07711 whole entry): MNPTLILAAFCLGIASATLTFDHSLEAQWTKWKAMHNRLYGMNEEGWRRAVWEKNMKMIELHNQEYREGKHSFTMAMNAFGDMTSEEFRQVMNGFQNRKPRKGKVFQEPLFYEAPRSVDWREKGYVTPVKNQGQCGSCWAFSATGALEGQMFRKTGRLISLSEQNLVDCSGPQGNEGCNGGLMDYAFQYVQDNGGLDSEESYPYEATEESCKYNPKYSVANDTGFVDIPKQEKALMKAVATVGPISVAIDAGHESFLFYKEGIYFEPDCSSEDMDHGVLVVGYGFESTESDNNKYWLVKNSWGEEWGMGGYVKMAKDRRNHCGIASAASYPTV
Procedure, shortened: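 Human cathepsin L in a fluorimetric assay in 50 mM Tris pH 6.5, 5 mM EDTA, 200 mM NaCl, 0.005% Brij35 at 25 °C. Ki was calculated from IC50 by Cheng-Prusoff. Value is the average of two measurements, each in duplicate.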

[6] = Selectivity index, ratio of Ki for human CatL to Ki for Trypanosoma brucei rhodesiense rhodesain
Procedure, shortened: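 Ki(hCatL)/Ki(RD). Fluorimetric assays at 25 °C: RD in 50 mM sodium acetate pH 5.5; hCatL in 50 mM Tris pH 6.5; both buffers with 5 mM EDTA, 200 mM NaCl, 0.005% Brij35. Ki derived from IC50 by Cheng-Prusoff. Each value is the mean of two measurements, each done in duplicate.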

[7] = tested on: L6; assay: Cytotoxicity against rat L6 cells after 72 hrs by Alamar blue assay; format: cell-based; conditions: L6, 72 h
Procedure, shortened: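 Rat skeletal myoblast L6 cells in an Alamar Blue growth-inhibition assay. Value is the mean of at least 2 measurements.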

[8] = Selectivity index, ratio of IC50 for rat L6 cells to IC50 for bloodstream form of Trypanosoma brucei rhodesiense STIB 900; format: toxicity; conditions: read-out: Ratio IC50
Procedure, shortened: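 Ratio of L-6 rat skeletal myoblast IC50 to T. b. rhodesiense STIB 900 bloodstream trypomastigote IC50, both from Alamar Blue growth-inhibition assays. Each IC50 is the mean of at least 2 measurements.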

[9] = tested on: Trypanosoma brucei rhodesiense; assay: Antitrypanosomal activity against bloodstream form of Trypanosoma brucei rhodesiense STIB 900 assessed as parasite growth inhibition after 2 hrs by Alamar blue assay; format: functional; conditions: STIB 900, 2 h
Procedure, shortened: (§1)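 Bloodstream STIB 900 trypomastigotes, 1x10⁴ per well, exposed to eleven 3-fold serial dilutions at 37 °C/5% CO₂ for the stated pulse time. Parasites were then pelleted and washed four times, and an aliquot was regrown 72 h drug-free in triplicate plates. Resazurin was added for 2–4 h, fluorescence read at ex 536/em 588 nm, and IC50 taken by linear regression of sigmoidal curves. Melarsoprol served as control.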

[10] = tested on: Trypanosoma brucei rhodesiense; assay: Antitrypanosomal activity against bloodstream form of Trypanosoma brucei rhodesiense STIB 900 assessed as parasite growth inhibition after 6 hrs by Alamar blue assay; format: functional; conditions: STIB 900, 6 h; procedure, shortened: as §1
[11] = tested on: Trypanosoma brucei rhodesiense; assay: Antitrypanosomal activity against bloodstream form of Trypanosoma brucei rhodesiense STIB 900 assessed as parasite growth inhibition after 16 hrs by Alamar blue assay; format: functional; conditions: STIB 900, 16 h; procedure, shortened: as §1
[12] = tested on: Trypanosoma brucei rhodesiense; assay: Antitrypanosomal activity against bloodstream form of Trypanosoma brucei rhodesiense STIB 900 assessed as parasite growth inhibition after 24 hrs by Alamar blue assay; format: functional; conditions: STIB 900, 24 h; procedure, shortened: as §1
[13] = tested on: Trypanosoma brucei rhodesiense; assay: Antitrypanosomal activity against bloodstream form of Trypanosoma brucei rhodesiense STIB 900 assessed as parasite growth inhibition after 48 hrs by Alamar blue assay; format: functional; conditions: STIB 900, 48 h; procedure, shortened: as §1
[14] = tested on: Trypanosoma brucei rhodesiense; assay: Antitrypanosomal activity against bloodstream form of Trypanosoma brucei rhodesiense STIB 900 infected in NMRI mouse assessed as reduction of parasitemia at 50 mg/kg, po administered for 3 consecutive days starting 1 day post infection measured at 24 hrs post last dose relative to control; format: functional; set-up: scale not given: the % may be the effect or the level left
Procedure, shortened: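 Female mice infected with STIB900 were dosed orally at 50 mg/kg/day on three consecutive days, starting 1 day post-infection. Compound was in 100% DMSO diluted 10-fold in distilled water, given at 0.1 mL/10 g. Tail-blood parasitaemia was measured 24 h after the last dose versus 4 untreated infected controls. Values are means of 2 mice.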

SMILES	IC50 [1] [nM]	logD at 100 µM [2]	solubility [3] [µg/mL]	Ki [4] [nM]	Ki [5] [nM]	Ratio Ki [6]	IC50 [7] [nM]	selectivity ratio [8]	IC50 [9] [nM]	IC50 [10] [nM]	IC50 [11] [nM]	IC50 [12] [nM]	IC50 [13] [nM]	Activity [14] [%]
CC1CS(=O)(=O)CCN1/N=C/c1ccc([N+](=O)[O-])o1 (stereo not given) [NIFURTIMOX]	1440													
N#CC1(NC(=O)[C@H](Cc2ccc(OC(F)(F)F)c(Cl)c2)NC(=O)c2cnn(C3CCC3)n2)CC1	1	3.88	11 (≈ 22.1 µM)	11	11	1	48000	48000						
N#CC1(NC(=O)[C@H](Cc2ccccc2)NC(=O)c2cnn(-c3ccc(F)cc3)n2)CC1				7.4 to 597		18 to 507								
N#CC1(NC(=O)[C@H](Cc2ccc(OC(F)(F)F)c(Cl)c2)NC(=O)c2cnn(-c3ccc(Br)cc3)n2)CC1	28		< 0.3	25	1080	43	7600	271						
N=C(N)c1ccc(OCCCCCOc2ccc(C(=N)N)cc2)cc1 [PENTAMIDINE]	9													
N#CC1(NC(=O)[C@H](Cc2ccc(OC(F)(F)F)c(Cl)c2)NC(=O)c2cnn(-c3ccc(Cl)cc3)n2)CC1	22		< 0.3	10	467	47	8300	377						
N#CC1(NC(=O)[C@H](Cc2ccc(Cl)c(Cl)c2)NC(=O)c2cnn(C3CCOCC3)n2)CC1	23			4	93	23	> 100000							
COCCOc1ccc(C[C@H](NC(=O)c2cnn(-c3ccc(F)cc3)n2)C(=O)NC2(C#N)CC2)cc1Cl	27 to 190			9 to 16	181 to 314	18 to 507								
Nc1nc(N)nc(Nc2ccc([As]3SCC(CO)S3)cc2)n1 (stereo not given) [MELARSOPROL]	4 to 9								> 180	99	86	44	26	
N#CC1(NC(=O)[C@H](Cc2ccc(Cl)c(Cl)c2)NC(=O)c2cnn(C3CCC3)n2)CC1	4			71	7	0.1	58200	14600						
N#CC1(NC(=O)[C@H](Cc2ccc(OC(F)(F)F)c(Cl)c2)NC(=O)c2cnn(C3COC3)n2)CC1	3	2.58	4 (≈ 8.02 µM)	31	25	0.8	96000	32000						43.1
N#CC1(NC(=O)[C@H](Cc2ccc(OC(F)(F)F)c(Cl)c2)NC(=O)c2cnn(C3CCNC3)n2)CC1 (stereo not given in full)	0.2	1.33	253 (≈ 494 µM)	93	14	0.2	56000	280000						0.4
Cc1ccc(C(=O)Nc2ccc(S(=O)(=O)O)c3cc(S(=O)(=O)O)cc(S(=O)(=O)O)c23)cc1NC(=O)c1cccc(NC(=O)Nc2cccc(C(=O)Nc3cc(C(=O)Nc4ccc(S(=O)(=O)O)c5cc(S(=O)(=O)O)cc(S(=O)(=O)O)c45)ccc3C)c2)c1 [SURAMIN]	46													
N#CC1(NC(=O)[C@H](Cc2ccc(OC(F)(F)F)c(Cl)c2)NC(=O)c2cnn(-c3ccncc3)n2)CC1	0.6	3.69	5.2 (≈ 10 µM)	16	82	5	> 10000							43.3
N#Cc1ccc(C[C@H](NC(=O)c2cnn(-c3ccc(F)cc3)n2)C(=O)NC2(C#N)CC2)cc1Cl	6	3.63	< 0.3	7	253	36	> 10000							
N#CC1(NC(=O)[C@H](Cc2ccc(OCC3CCC3)c(Cl)c2)NC(=O)c2cnn(-c3ccc(F)cc3)n2)CC1	27		< 0.3	16	314	20	7600	281						

SMILES	IC50 [1] [nM]	logD at 100 µM [2]	solubility [3] [µg/mL]	Ki [4] [nM]	Ki [5] [nM]	Ratio Ki [6]	IC50 [7] [nM]	selectivity ratio [8]	IC50 [9] [nM]	IC50 [10] [nM]	IC50 [11] [nM]	IC50 [12] [nM]	IC50 [13] [nM]	Activity [14] [%]
N#CC1(NC(=O)[C@H](Cc2ccc(Cl)cc2)NC(=O)c2cnn(-c3ccc(F)cc3)n2)CC1	6	3.97	< 0.3	3	1520	507	> 10000							
N#CC1(NC(=O)[C@H](Cc2ccc(OC(F)(F)F)c(Cl)c2)NC(=O)c2cnn(C3CCCCC3)n2)CC1	6		0.3 (≈ 0.572 µM)	12	82	6.8	31000	5170						
CSc1ccc(OCc2ncc([N+](=O)[O-])n2C)cc1 [FEXINIDAZOLE]	1710 to 2930													
N#CC1(NC(=O)[C@H](Cc2ccc(Cl)c(Cl)c2)NC(=O)c2cnn(C3CC(F)(F)C3)n2)CC1	8			18	64	3.6	54800	6840						15.8
N#CC1(NC(=O)[C@H](Cc2ccc(OCC3CC3)c(Cl)c2)NC(=O)c2cnn(-c3ccc(F)cc3)n2)CC1	27 to 190			9 to 16	181 to 314	18 to 507								
N#CC1(NC(=O)[C@H](Cc2ccc(Cl)c(Cl)c2)NC(=O)c2cnn(C3COC3)n2)CC1	8			33	78	2.4	> 100000							45.3
N#CC1(NC(=O)[C@H](Cc2ccccc2Cl)NC(=O)c2cnn(-c3ccc(F)cc3)n2)CC1				7.4 to 597		18 to 507								
N#CC1(NC(=O)[C@H](Cc2ccc(OCc3ccccc3)cc2)NC(=O)c2cnn(-c3ccc(F)cc3)n2)CC1	19		< 0.3	17	1470	87	> 10000							
N#CC1(NC(=O)[C@H](Cc2ccccc2C(F)(F)F)NC(=O)c2cnn(-c3ccc(F)cc3)n2)CC1				7.4 to 597		18 to 507								
N#Cc1ccccc1C[C@H](NC(=O)c1cnn(-c2ccc(F)cc2)n1)C(=O)NC1(C#N)CC1				7.4 to 597		18 to 507								
N#CC1(NC(=O)[C@H](Cc2cccc(Cl)c2)NC(=O)c2cnn(-c3ccc(F)cc3)n2)CC1				7.4 to 597		18 to 507								
N#CC1(NC(=O)[C@H](Cc2ccc(OC(F)(F)F)c(Cl)c2)NC(=O)c2cnn(C3CCOCC3)n2)CC1	13	3.33	90 (≈ 171 µM)	18	112	6.2	> 100000							
N#CC1(NC(=O)[C@H](Cc2ccc(OC(F)(F)F)c(Cl)c2)NC(=O)c2cnn(C3CC(F)(F)C3)n2)CC1	9	3.89	2.2 (≈ 4.13 µM)	41	76	1.5	50000	5560						
CSc1ccc(-n2ncc(C(=O)N[C@@H](Cc3ccc(OC(F)(F)F)c(Cl)c3)C(=O)NC3(C#N)CC3)n2)cc1	67		< 0.3	19	1120	59	> 10000							
CC(C)C[C@H](NC(=O)c1cnn(-c2ccc(F)cc2)n1)C(=O)NC1(C#N)CC1	2200	3.3	42 (≈ 109 µM)	23		18 to 507								

From ChEMBL document CHEMBL4043300, “2 H-1,2,3-Triazole-Based Dipeptidyl Nitriles: Potent, Selective, and Trypanocidal Rhodesain Inhibitors by Structure-Based Design” (J Med Chem, 2018)
